An excerpt weighted towards active compounds, which were near 0.74% of everything screened.
ARFGAP1 inh: inhibitors of rat ARFGAP1 GAP activity, primary screen, biochemical, fluorescence polarization, GDP tracer; ADP-ribosylation factor GTPase-activating protein 1 (Rattus norvegicus), Q62848; Arfgap1-stimulated ARF1 GTP hydrolysis, GDP FP detection; inhibition, % at 16.5 µM; actives 0.26% (n = 360,000); AID 651572, 2012;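 active = inhibition above a per-plate limit, mean inhibition of low control wells plus 3 SD, cut at about 25% in these data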
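Material: rat Arfgap1 GAP domain (His6, aa 1-136), purified enzyme. Also added: human ARF1(Δ1-17)-GTP substrate. Compound dosing: 16.5 µM single point, 1.26% DMSO. Timing: enzyme reaction 120 min at 25 °C after 20 min preincubation. Signal: GDP detection by fluorescence polarization. Read-out basis: percent inhibition of GAP-stimulated GDP formation, scaled between DMSO and no-Arfgap1 medians.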
DDE Tn6 FP inh: inhibitors of Tn6 peptide binding to fibrin DD(E), primary screen, biochemical, fluorescence polarization, human fibrin, Tn6 probe; Fibrinogen beta chain (Homo sapiens), P02675; Fibrin DD(E) TRITC-Tn6 fluorescence polarization displacement; inhibition, % at 8.3 µM; actives 0.21% (n = 370,000);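 active = inhibition above a per-campaign cutoff: mean of compounds within control limits plus 3 SD, cut at about 15% in these data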
ASAP1 inh: inhibitors of human ASAP1 ArfGAP activity, primary screen, biochemical, fluorescence polarization | ASAP1-stimulated ARF1 GTP hydrolysis, GDP FP detection | actives 0.19% (n = 360,000) | inhibition, % at 16.5 µM | Arf-GAP with SH3 domain, ANK repeat and PH domain-containing protein 1 (Homo sapiens), …; in the data active = inhibition above about 25%
Target sequence (Q9ULH1 325-724 limits assumed): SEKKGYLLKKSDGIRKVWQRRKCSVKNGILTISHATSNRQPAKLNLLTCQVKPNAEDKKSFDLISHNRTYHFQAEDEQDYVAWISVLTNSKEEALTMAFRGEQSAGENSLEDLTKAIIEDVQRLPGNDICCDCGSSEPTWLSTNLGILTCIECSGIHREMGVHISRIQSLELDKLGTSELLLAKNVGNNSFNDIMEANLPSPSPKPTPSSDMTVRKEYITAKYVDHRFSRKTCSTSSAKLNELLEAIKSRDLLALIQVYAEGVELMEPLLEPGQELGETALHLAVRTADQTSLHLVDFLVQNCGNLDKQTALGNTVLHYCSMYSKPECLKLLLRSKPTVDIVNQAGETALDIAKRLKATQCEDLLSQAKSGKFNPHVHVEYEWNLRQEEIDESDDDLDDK
Tn7 DDE FP: inhibitors of Tn7 peptide binding to fibrin DD(E), primary screen, biochemical, fluorescence polarization, human fibrin, Tn7 probe; Fibrinogen beta chain (Homo sapiens), P02675; FP displacement of FITC-Tn7 peptide from fibrin DD(E); 0% = median of compound wells per plate; actives 0.13% (n = 370,000); AID 720508, 2013; inhibition, % at 8.3 µM;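 active = inhibition above the mean of compounds falling within the control limits plus 3 SD of them, cut at about 14% in these data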
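Assay system: Human clot-derived fibrin DD(E) complex | Buffer or medium: Tris/NaCl/CaCl2 buffer, pH 7.8 | Repeats: One replicate per compound | Benchmarks: Aha-Tn7 high control | Measure: % inhibition scaled between sample-field median and high-control FP | Schedule: 10 min plus 3 h, room temperature | Signal: Fluorescence polarization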
ARFGAP1 confirm: ARFGAP1 inhibitor hit confirmation, biochemical, fluorescence polarization, triplicate. inhibition, % at 16.5 µM. shares compounds with ARFGAP1 inh. actives 30% (n = 890). ARFGAP1-stimulated ARF1 GTP hydrolysis, GDP tracer FP;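 active = average inhibition over triplicates above the hit cutoff set in the earlier primary screen, cut at about 25% in these data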
Hits are given with their value; 0 = inactive; - = not tested or not shown.

SMILES	ARFGAP1 inh	DDE Tn6 FP inh	ASAP1 inh	Tn7 DDE FP	ARFGAP1 confirm
CC(C)C[C@H]1COc2cccc(F)c2S(=O)(=O)N1Cc1cn(Cc2ccc(Cl)cc2)nn1	-	0	-	0	-
CS(=O)(=O)N1CCN=C1SCc1ccc(Br)cc1	0	0	0	0	-
O=C(COc1ccc(Cl)cc1Cl)NCCSc1ccc(Cl)cc1	29	0	0	0	0
Cc1ccc2nc(-c3ccc(NC(=O)CSc4nnc(-c5cccc(Cl)c5)n4Cc4ccco4)cc3)sc2c1	-	0	-	0	-
CC(C)(C)CCN1C[C@@H]2C(CNC(=O)c3cc(Cl)cc(Cl)c3)[C@@H]2C1 (stereo partly specified)	-	0	-	0	-
C=CCN(CC#CCN(C)C(=O)c1cccn1C(=O)OC(C)(C)C)Cc1ccc(OC)cc1OC	-	0	-	0	-
C=CCNC(=O)N1CCN(Cc2nc3ccccc3c(=O)[nH]2)CC1	-	0	-	0	-
O=C(Nc1ccc(Oc2cccc3ccccc23)cc1)c1ccco1	28	0	0	0	0
COc1ccc(-n2c(=O)c3c4c(sc3n3cnnc23)CC(C)CC4)cc1 (stereo unspecified)	27	0	0	0	62
CC(=O)Nc1sc2c(c1-c1nc3ccccc3s1)CCN(C)C2	-	0	-	0	-
Cc1c(C(=O)Nc2ccc(-n3cnnn3)cc2)oc2ccccc12	26	0	0	0	47
Cc1ccc(-n2nc3ccc(NC(=O)c4ccco4)cc3n2)cc1	30	0	0	0	0
O=C1NC(=O)/C(=C\c2ccc(OCc3cccc([N+](=O)[O-])c3)cc2)N1	49	0	0	0	86
Cc1cc(=O)n(C2CCS(=O)(=O)C2)[nH]1 (stereo unspecified)	29	0	0	0	0
CNC(=O)[C@@H]1C[C@H]1[C@@H](NC(=O)OCc1ccccc1)c1ccccc1	25	0	0	0	0
COc1ccc(Cn2cc(CN3[C@H](CC(C)C)COc4cc(Br)ccc4S3(=O)=O)nn2)cc1	-	0	-	0	-
COc1ccc(O)c(/C=N/NC(=O)c2ccc(CSc3nc(C)cc(C)n3)cc2)c1	30	0	0	0	33
C[C@H](CO)N1C[C@H](C)[C@H](CN(C)C(=O)Nc2cccc(F)c2)Oc2cc(C#CC3(O)CCCC3)ccc2S1(=O)=O	29	0	0	0	0
CC(COc1cccc(Cl)c1)CN1CCC(C(O)(c2ccccc2)c2ccccc2)CC1 (stereo unspecified)	-	0	-	0	-
Cc1ccc(-n2c(=O)cc(N3CCC(C)CC3)[nH]c2=O)cc1	26	0	0	0	0
OC(c1ccccc1)(c1ccccc1)C1CCN(CCCNc2ccc(Cl)cc2Cl)CC1	-	0	-	0	-
O=c1[nH][nH]cc1C=Nc1ccc(Cl)cc1	36	0	0	0	0
COc1cc2c3c(c1OC)C1(C=CC(=O)C=C1)CC3N(C(C)=O)CC2 (stereo unspecified)	29	0	0	0	0
Cn1c(=O)c2c(-c3ccccc3F)c3c(nc2n(C)c1=O)-c1ccccc1C3O (stereo unspecified)	25	0	0	0	0
CC(=O)Nc1ccc(OCC(O)Cn2c3ccccc3c3ccccc32)cc1 (stereo unspecified)	0	0	0	0	-
SMILES	ARFGAP1 inh	DDE Tn6 FP inh	ASAP1 inh	Tn7 DDE FP	ARFGAP1 confirm
Cc1onc(-c2ccccc2Cl)c1C(=O)N1CCC(C(N)=O)CC1	32	0	0	0	0
O=C(O)c1ccc(Cn2cnc3scc(-c4ccccc4)c3c2=O)cc1	25	0	0	0	0
Cc1cc(C)c2cc(N)c(Cl)nc2n1	0	0	0	0	-
CCOc1ccc(-c2[nH]ncc2-c2ccccc2)c(O)c1	25	0	0	0	0
CCN1CCN(c2ccc(S(=O)(=O)N3CCOCC3)cc2NC(=O)/C=C/c2ccc(OC)cc2OC)CC1	33	0	0	0	0
Cc1cccc(CCNC(=O)c2ccc(Sc3ccccc3Cl)c([N+](=O)[O-])c2)c1	-	0	-	0	-

Compound activity deposited in PubChem BioAssay by The Scripps Research Institute Molecular Screening Center.
